Measurements of several laboratories.
Each line is one published result; the experiments were not run side by side.
Spike glycoprotein: Spike glycoprotein (Severe acute respiratory syndrome coronavirus 2, UniProt P0DTC2)

SMILES	target	effect on	mode	method	tested at	quantity	result
O=c1cc(-c2ccccc2)oc2c(O)c(O)ccc12	Spike glycoprotein	binding	–	BLI	–	koff	0.0482 s⁻¹
Cn1cc(-c2cc(F)cc(N3CCn4c(cc5c4CCCC5)C3=O)c2CO)cc(Nc2ccc(N3CCN(C4COC4)CC3)cn2)c1=O	Tyrosine-protein kinase ABL1 (ABL1, Homo sapiens, UniProt P00519, E255K)	enzyme activity	inhibitor	–	0.1 µM	inhibition	1%
O=c1c(O)c(-c2ccc(O)cc2)oc2cc(O)cc(O)c12	Spike glycoprotein	binding	–	BLI	–	koff	0.053 s⁻¹
CC[C@H](C)[C@@H]1NC(=O)[C@H](Cc2ccc(O)cc2)NC(=O)[C@H](C(C)C)NC(=O)[C@H]([C@@H](C)CC)NC(=O)[C@H](CO)NC(=O)[C@H](Cc2ccc(O)cc2)NC(=O)CSC[C@@H](C(N)=O)NC(=O)CNC(=O)[C@H](CCCNC(=N)N)NC(=O)CNC(=O)[C@H](C(C)C)NC(=O)[C@H](Cc2ccccc2)NC(=O)[C@H](CCCNC(=N)N)NC(=O)[C@H](C(C)C)NC(=O)[C@H](CCC(=O)O)NC(=O)CNC(=O)[C@H](CCCCN)NC1=O	Spike glycoprotein	binding	–	–	–	koff	0.0058 s⁻¹
O=C1c2c(O)cccc2C([C@@H]2O[C@H](CO)[C@@H](O)[C@H](O)[C@H]2O)c2cc(CO)cc(O)c21 (stereo partly shown)	Spike glycoprotein	binding	–	BLI	–	koff	0.0217 s⁻¹
Cn1cc(-c2cccc(N3CCc4c(sc5c4CC(C)(C)C5)C3=O)c2CO)cc(Nc2ccncn2)c1=O	Serine/threonine-protein kinase WNK2 (WNK2, Homo sapiens, UniProt Q9Y3S1)	enzyme activity	inhibitor	–	1 µM	inhibition	2%
Cc1nn(C)cc1-c1nc2c(N3CCN(Cc4ccc(Cl)cc4)CC3)c(Cl)cnc2[nH]1	Tyrosine-protein kinase ABL1, non-phosphorylated (ABL1, Homo sapiens, UniProt P00519, H396P)	binding	–	competition with immobilised ligand	1 µM	remaining binding	100%
CCCCCCCCCCCCCCCCCCCCCCCCCC(=O)N[C@@H](CO[C@H]1O[C@H](CO)[C@H](O)[C@H](O)[C@H]1O)[C@H](O)[C@H](O)CCCCCCCCCCCCCC	Cd1d1 (Mus musculus, UniProt P11609)	binding	–	SPR	–	kon	63000 M⁻¹ s⁻¹
CC[C@H](C)[C@@H]1NC(=O)[C@H](C)NC(=O)[C@H](CCCCN)NC(=O)[C@H](Cc2c[nH]c3ccccc23)NC(=O)[C@H](CC(C)C)NC(=O)[C@H](CC(C)C)NC(=O)[C@H](C(C)C)NC(=O)[C@H](CC(=O)O)NC(=O)[C@H](Cc2ccccc2)NC(=O)[C@H](Cc2ccc(O)cc2)NC(=O)[C@@H](Cc2ccc(O)cc2)NC(=O)CSC[C@@H](C(N)=O)NC(=O)[C@H](CO)NC1=O	Spike glycoprotein	binding	–	–	–	koff	0.065 s⁻¹
Nc1ncc(-c2nc(N3CCOCC3)nc(N3CCOCC3)n2)c(C(F)F)n1	Tyrosine-protein kinase ABL1, non-phosphorylated (ABL1, Homo sapiens, UniProt P00519)	binding	–	competition with immobilised ligand	10 µM	remaining binding	70%
COc1ncccc1-c1cnn2ccc(N3CCN(C(=O)OC(C)C)CC3)nc12	Serine/threonine-protein kinase RIO1 (RIOK1, Homo sapiens, UniProt Q9BRS2)	binding	–	competition with immobilised ligand	1 µM	remaining binding	3.9%
C=C1C[C@@]23CC[C@H]4[C@@](C)(CCC[C@@]4(C)C(=O)O[C@@H]4O[C@H](CO)[C@@H](O)[C@H](O)[C@H]4O)[C@@H]2CC[C@]1(O[C@@H]1O[C@H](CO)[C@@H](O)[C@H](O)[C@H]1O)C3	Spike glycoprotein	binding	–	BLI	–	koff	0.122 s⁻¹
C#Cc1n[nH]c2c(-c3cn(C(C)c4ccccn4)c(=O)[nH]c3=O)cc(F)cc12 (stereo not shown)	Receptor tyrosine-protein kinase erbB-2 (ERBB2, Homo sapiens, UniProt P04626)	enzyme activity	inhibitor	–	1 µM	inhibition	-4.5%
